Marks after values point to notes of the source that are not given here.
test system: mutant ataxin-3 protein; test: Inhibition of mutant ATX3 protein expression in patient fibroblasts GM06151; format: cell-based, human; conditions: PNA conjugates
How it was run: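 GM06151 fibroblasts (CAG 74 mutant/24 wild-type repeats) in MEM with 10% heat-inactivated FBS and 0.5% NEAA, 37 °C, 5% CO2, plated two days before dosing. Conjugate stocks heated 65 °C for 5 min, diluted in OptiMEM and added; medium replaced at 24 h; harvest typically day 4. 7.5% SDS-PAGE resolved mutant and wild-type ATX3 bands for western blotting, with β-actin also probed. Inhibition relative to control was fitted per replicate to get separate mutant and wild-type IC50s.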

Point of comparison: K-GCTGCTGCTGC-K8 [REP11], “Selectivity (wt IC50 versus mut IC50)” value 3.4 fold. Against it:
- K-GCTGCTG-K8 [REP7] — higher, 3.6 fold
- K8-GCTGCTGCTGCTG-K8 [REP13KK] — lower, 1.8 fold
- K-GCTGCTGCTGCTGCTGCTG-R8 [REP19R] — lower, 1.6 fold
- K-GCTGCTGCTGCTGCTG-K8 [REP16] — lower, 2.4 fold
- K-GCTGCTGCTGCTG-K4 [REP13K4] — lower, 2.3 fold
- K8-GCTGCTGCTGCTGCTGCTG-K [REP19NK] — the same, 3.4 fold
- R8-GCTGCTGCTGCTGCTGCTG-K [REP19NR] — lower, 2.7 fold
- K-GCTGCTGCTGCTGCTGCTG-Spacer-K8 [REP19S] — lower, 1.7 fold
- K-GCTGCTGCTGCTG-K6 [REP13K6] — higher, 5.0 fold
- K-GCTGCTGCTGCTG-K8 [REP13] — lower, 2.2 fold
- K-GCTGCTGCT-K8 [REP9] — lower, 3.0 fold

In the case of “K-GCTGCTGCTGCTGCTGCTG-(Kpeptoid)8 [REP19P]”, the “Selectivity (wt IC50 versus mut IC50)” value is reported as greater than 2.2 fold.
For K8-GCTGCTG-K [REP7NK], the “Selectivity (wt IC50 versus mut IC50)” value was greater than 1.7 fold.

test system: mutant ataxin-3 protein; test: not given; conditions: PNA conjugate; GM06151 fibroblasts; ref Hue et al., 2009a; cited from earlier work

For K-GCTGCTGCTGCTGCTGCTG-K8 [REP19], the “Selectivity (wt IC50 versus mut IC50)” value is given as 2.7 ^‡ fold.
